Data taken from ChEMBL document CHEMBL1151448, “Comparative antianaerobic activities of doripenem determined by MIC and time-kill analysis” (2008).

Assays:
Type in all cases: functional
Clostridium perfringens = assay: Bactericidal activity against Clostridium perfringens isolated from intra-abdominal infection and pelvic inflammatory disease patients assessed as bacterial killing at MIC after 48 hrs by time kill analysis
Outline: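 Time-kill in prereduced brucella broth with 5% laked horse blood cells, hemin and vitamin K1. […] Viable counts taken at 6, 12, 24 and 48 h, plates incubated 48 h anaerobically. Kill scored as 90%, 99% or 99.9%; 99.9% defines bactericidal.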

Finegoldia magna = assay: Bactericidal activity against beta lactamase-positive Finegoldia magna isolated from intra-abdominal infection and pelvic inflammatory disease patients assessed as bacterial killing at MIC after 48 hrs by time kill analysis
Outline: (§1)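 Anaerobic macrodilution time-kill. Inoculum from brucella blood plates, prepared and diluted in prereduced brucella broth inside the anaerobe chamber. Final 10^6 to 10^7 CFU/ml in prereduced brucella broth with 5% laked horse blood cells, 5 μg/ml hemin and 1 μg/ml vitamin K1. […] Shaken at 35°C for 48 h. Viable counts taken at 6, 12, 24 and 48 h. 99.9% kill taken as bactericidal.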

Bacteroides fragilis = assay: Bactericidal activity against beta lactamase-positive Bacteroides fragilis isolated from intra-abdominal infection and pelvic inflammatory disease patients assessed as bacterial killing at MIC after 48 hrs by time kill analysis
Outline: (§2)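 Macrodilution time-kill in prereduced brucella broth with 5% laked horse blood, hemin 5 μg/ml and vitamin K1 1 μg/ml, at final inoculum 10^6–10^7 CFU/ml. […] Viable counts were taken at 6, 12, 24 and 48 h on plates incubated 48 h anaerobically. 99.9% kill was taken as bactericidal.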

Fusobacterium nucleatum = assay: Bactericidal activity against beta lactamase-positive Fusobacterium nucleatum isolated from intra-abdominal infection and pelvic inflammatory disease patients assessed as bacterial killing at MIC after 48 hrs by time kill analysis; outline: as §1
Prevotella intermedia = assay: Bactericidal activity against beta lactamase-positive Prevotella intermedia isolated from intra-abdominal infection and pelvic inflammatory disease patients assessed as bacterial killing at MIC after 48 hrs by time kill analysis; outline: as §1
Clostridioides difficile = assay: Bactericidal activity against Clostridium difficile isolated from intra-abdominal infection and pelvic inflammatory disease patients assessed as bacterial killing at MIC after 48 hrs by time kill analysis; outline: as §2
[1] = system: Bacteroides thetaiotaomicron; assay: Bactericidal activity against beta lactamase-positive Bacteroides thetaiotaomicron isolated from intra-abdominal infection and pelvic inflammatory disease patients assessed as bacterial killing at MIC after 48 hrs by time kill analysis; outline: as §2

Measured: Activity

C[C@@H](O)[C@H]1C(=O)N2C(C(=O)O)=C(S[C@@H]3CN[C@H](CNS(N)(=O)=O)C3)[C@H](C)[C@H]12 [DORIPENEM]
99%: Clostridium perfringens | Finegoldia magna | Bacteroides fragilis | Fusobacterium nucleatum | Prevotella intermedia | Clostridioides difficile | [1]

C[C@@H](O)[C@H]1C(=O)N2C(C(=O)O)=C(SCCNC=N)C[C@H]12 [IMIPENEM ANHYDROUS]
99%: Clostridium perfringens | Finegoldia magna | Bacteroides fragilis | Fusobacterium nucleatum | Prevotella intermedia | Clostridioides difficile | [1]
